Test results reported in ChEMBL document CHEMBL1795254, “Synthesis, structure-affinity relationships, and molecular modeling studies of novel pyrazolo[3,4-c]quinoline derivatives as adenosine receptor antagonists” (Bioorg Med Chem, 2011).
pKi: −log10 of the molar value.

What was measured:
[1] = molecular target: T1, Adenosine receptor A2b (Homo sapiens) (UniProt P29275); assay: Antagonist activity at human recombinant adenosine A2B receptor expressed in CHO cells assessed as inhibition of NECA-induced cAMP levels at 1 uM; assay type: functional, cell-based
T1 sequence (whole entry): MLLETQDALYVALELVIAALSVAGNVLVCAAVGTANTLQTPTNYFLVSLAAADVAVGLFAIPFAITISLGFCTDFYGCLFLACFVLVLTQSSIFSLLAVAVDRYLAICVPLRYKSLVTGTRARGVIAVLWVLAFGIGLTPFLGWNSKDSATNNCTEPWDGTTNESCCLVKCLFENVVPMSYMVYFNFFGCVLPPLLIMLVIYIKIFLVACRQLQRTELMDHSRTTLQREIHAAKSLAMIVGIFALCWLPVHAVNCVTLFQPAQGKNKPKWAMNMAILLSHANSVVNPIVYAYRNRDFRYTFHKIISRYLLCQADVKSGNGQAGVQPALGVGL
In short: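 hA2B-transfected CHO cells (1×10⁶/assay), preincubated 10 min at 37 °C in pH 7.4 saline-Hepes-glucose buffer with 2 IU/ml adenosine deaminase and Ro 20-1724 as phosphodiesterase inhibitor. Compound tested against 200 nM NECA-stimulated cAMP. Reaction stopped with cold 6% TCA and ether-extracted. cAMP measured by competition binding with [³H]cAMP and bovine adrenal binding protein (150 min, 4 °C), charcoal separation, scintillation counting; expressed as percentage inhibition.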

[2] = molecular target: T2, Adenosine receptor A1 (Homo sapiens) (UniProt P30542); assay: Displacement of [3H]DPCPX from human recombinant adenosine A1 receptor expressed in CHO cell membranes at 1 uM by scintillation counting
T2 sequence (whole entry): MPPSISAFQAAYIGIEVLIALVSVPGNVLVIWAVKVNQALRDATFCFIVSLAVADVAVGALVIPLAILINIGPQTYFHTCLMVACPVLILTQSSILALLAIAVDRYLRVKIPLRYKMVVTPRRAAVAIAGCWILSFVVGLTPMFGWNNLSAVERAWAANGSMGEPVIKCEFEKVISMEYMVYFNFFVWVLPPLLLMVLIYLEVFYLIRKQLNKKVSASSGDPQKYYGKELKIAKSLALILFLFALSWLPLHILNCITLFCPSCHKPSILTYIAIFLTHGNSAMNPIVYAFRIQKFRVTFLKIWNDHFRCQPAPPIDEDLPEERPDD
In short: (§1)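 hA1 CHO membranes incubated with 1 nM [³H]DPCPX for 120 min at 25 °C in 50 mM Tris-HCl, pH 7.4. Ki from six to eight antagonist concentrations: IC50 converted by Cheng–Prusoff, curves fitted by weighted nonlinear least squares, four separate assays in duplicate (mean ± SEM). Single-concentration runs give percentage inhibition of specific binding.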

[3] = molecular target: T3, Adenosine receptor A3 (Homo sapiens) (UniProt P0DMS8); assay: Displacement of [125I]I-AB-MECA from human recombinant adenosine A3 receptor expressed in CHO cells at 1 uM by scintillation counting; assay type: cell-based
T3 sequence (whole entry): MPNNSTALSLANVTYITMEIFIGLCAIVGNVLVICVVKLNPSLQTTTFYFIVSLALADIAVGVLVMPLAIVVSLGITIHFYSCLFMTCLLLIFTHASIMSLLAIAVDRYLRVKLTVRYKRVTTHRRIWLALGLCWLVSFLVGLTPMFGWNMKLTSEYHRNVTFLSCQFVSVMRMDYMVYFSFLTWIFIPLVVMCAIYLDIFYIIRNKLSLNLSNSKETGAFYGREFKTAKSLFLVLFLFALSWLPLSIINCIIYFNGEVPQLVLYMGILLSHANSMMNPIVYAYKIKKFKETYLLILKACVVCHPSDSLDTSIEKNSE
In short: (§2)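 For hA3, CHO membranes are incubated with [¹²⁵I]AB-MECA in 50 mM Tris-HCl, 10 mM MgCl2, 1 mM EDTA, pH 7.4, for 120 min at 4 °C. Ki from six to eight ligand concentrations via Cheng–Prusoff with weighted nonlinear least-squares fitting; four assays in duplicate (mean ± SEM). Single-concentration runs give percentage inhibition.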

Adenosine receptor A2a [4] = molecular target: T4, Adenosine receptor A2a (Homo sapiens, UniProt P29274); assay: Displacement of [3H]ZM241385 from human recombinant adenosine A2A receptor expressed in CHO cell membranes at 1 uM by scintillation counting
In short: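 Uses 1 nM [³H]ZM241385 with hA2A CHO membranes in 50 mM Tris-HCl, 10 mM MgCl2, pH 7.4, for 60 min at 4 °C. Ki from six to eight antagonist concentrations via Cheng–Prusoff with weighted nonlinear least-squares fitting; four assays in duplicate (mean ± SEM). Single-concentration runs give percentage inhibition.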

Adenosine receptor A2a [5] = molecular target: T4, Adenosine receptor A2a; settings: CHO, 10 uM
Adenosine receptor A1 = molecular target: T5, Adenosine receptor A1 (Homo sapiens, UniProt P30542); assay: Displacement of [3H]DPCPX from human recombinant adenosine A1 receptor expressed in CHO cell membranes by scintillation counting; in short: as §1
T5 sequence (P30542 whole entry): T2 sequence (whole entry)

Adenosine receptor A3 = molecular target: T6, Adenosine receptor A3 (Homo sapiens, UniProt P0DMS8); assay: Displacement of [125I]I-AB-MECA from human recombinant adenosine A3 receptor expressed in CHO cells by scintillation counting; assay type: cell-based; in short: as §2
T6 sequence (P0DMS8 whole entry): T3 sequence (whole entry)

Adenosine receptor A2a [6] = molecular target: T4, Adenosine receptor A2a; assay: Displacement of [3H]ZM241385 from human recombinant adenosine A2A receptor expressed in CHO cell membranes by scintillation counting

T4 sequence (P29274 whole entry): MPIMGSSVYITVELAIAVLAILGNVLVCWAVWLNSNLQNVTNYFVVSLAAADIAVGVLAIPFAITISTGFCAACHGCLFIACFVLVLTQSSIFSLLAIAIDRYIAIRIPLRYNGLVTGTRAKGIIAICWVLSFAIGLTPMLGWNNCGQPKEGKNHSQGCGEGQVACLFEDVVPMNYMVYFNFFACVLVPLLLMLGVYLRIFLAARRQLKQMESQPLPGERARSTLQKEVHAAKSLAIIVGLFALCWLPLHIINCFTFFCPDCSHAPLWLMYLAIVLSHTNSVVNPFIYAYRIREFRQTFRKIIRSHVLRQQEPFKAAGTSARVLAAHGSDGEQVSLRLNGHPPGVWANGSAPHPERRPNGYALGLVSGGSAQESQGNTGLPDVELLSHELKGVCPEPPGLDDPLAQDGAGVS

| SMILES | inhibition [1] [%] | inhibition [2] [%] | inhibition [3] [%] | inhibition (Adenosine receptor A2a [4]) [%] | inhibition (Adenosine receptor A2a [5]) [%] | pKi (Adenosine receptor A1) | pKi (Adenosine receptor A3) | pKi (Adenosine receptor A2a [6]) |
| --- | --- | --- | --- | --- | --- | --- | --- | --- |
| O=c1[nH]c2c(OC(c3ccccc3)c3ccccc3)cccc2c2cn(-c3ccccc3)nc12 | 7 | 6 | 6 | 1 | – | – | – | – |
| O=c1[nH]c2ccccc2c2cn(-c3ccccc3)nc12 | – | – | – | – | 43 | – | – | – |
| Nc1nc2c(Br)cccc2c2cn(-c3ccccc3)nc12 | 2 | – | 29 | 35 | – | 6.52 | – | – |
| Nc1cccc2c1[nH]c(=O)c1nn(-c3ccccc3)cc12 | 5 | 8 | 18 | 1 | – | – | – | – |
| Nc1nc2c(OCCc3ccccc3)cccc2c2cn(-c3ccccc3)nc12 | 5 | 40 | 28 | 11 | – | – | – | – |
| Cn1cc2c(n1)c(N)nc1c(OCc3ccccc3)cccc12 | 4 | – | – | – | – | 6.01 | 6.30 | 6.12 |
| Nc1nc2c(O)cccc2c2cn(-c3ccccc3)nc12 | 4 | – | 20 | 19 | – | 7.00 | – | – |
| Nc1nc2c(OCc3ccccc3)cccc2c2cn(-c3ccccc3)nc12 | 5 | – | 20 | 16 | – | 6.85 | – | – |
| Nc1nc2c(NCc3ccccc3)cccc2c2cn(-c3ccccc3)nc12 | 3 | – | 1 | 1 | – | 6.34 | – | – |
| Cn1cc2c(n1)c(=O)[nH]c1c(OCc3ccccc3)cccc12 | 3 | 2 | – | 1 | – | – | 6.22 | – |
| O=c1[nH]c2c(Br)cccc2c2cn(-c3ccccc3)nc12 | 5 | 8 | 16 | 17 | – | – | – | – |
| O=c1[nH]c2c(OCc3ccccc3)cccc2c2cn(-c3ccccc3)nc12 | 2 | 20 | 33 | 1 | – | – | – | – |
| O=c1[nH]c2c(O)cccc2c2cn(-c3ccccc3)nc12 | 4 | 1 | 16 | 5 | – | – | – | – |
| Cn1cc2c(n1)c(N)nc1ccccc12 | 5 | 20 | 18 | 26 | – | – | – | – |
| Cn1cc2c(n1)c(=O)[nH]c1ccccc12 | 2 | 2 | 12 | 1 | – | – | – | – |
| O=C(Nc1cccc2c1[nH]c(=O)c1nn(-c3ccccc3)cc12)OCc1ccccc1 | 5 | 3 | 14 | 1 | – | – | – | – |
